In ChEMBL document CHEMBL1122932, “Metabolism of phencyclidine. The role of the carbinolamine intermediate in the formation of lactam and amino acid metabolites of nitrogen heterocycles” (J Med Chem, 1985):

Columns and labels:
Format in all cases: ADME
Mus musculus [1] = organism: Mus musculus; experiment: In vitro level of metabolite in mice liver microsomes at 0 hours; ND is Not Detected (< 8 ug/vessel)
Summary of the method: (§1)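 Time-zero control: the reaction was stopped right after phencyclidine was added to the mouse (male ICR) liver 12500g supernatant plus NADP-regenerating cofactor mix. Metabolites were quantified by GLC or HPLC with internal standards (N-benzylphenylalanine or ketamine), using calibration curves from spiked microsomal mixtures.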

Mus musculus [2] = organism: Mus musculus; experiment: In vitro level of metabolite in mice liver microsomes at 1 hour
Summary of the method: (§2)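 12500g liver supernatant from 10 male ICR mice (homogenized in ice-cold pH 7.4 Tris with 0.15 M KCl; stored -70 °C, used within 15 h). Incubated with phencyclidine and NADP/glucose 6-phosphate/nicotinamide/MgSO4 cofactor at 37 °C, 120 osc/min, 100% O2. Metabolites measured by GLC (N-benzylphenylalanine internal standard, nitrogen detector) or HPLC (ketamine internal standard), calibrated by spiking microsomal blanks.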

Mus musculus [3] = organism: Mus musculus; experiment: In vitro level of metabolite in mice liver microsomes at 2 hours; summary of the method: as §2
Mus musculus [4] = organism: Mus musculus; experiment: In vitro level of metabolite in mice liver microsomes at 3 hours (heat inactivated control); ND is Not Detected (< 8 ug/ vessel)
Summary of the method: (§3)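 Control in which mouse (male ICR) liver 12500g supernatant was heat-inactivated before phencyclidine and cofactors were added. It was then incubated at 37 °C under 100% O2 with shaking alongside the test samples. Metabolites were quantified by GLC or HPLC against internal standards (N-benzylphenylalanine or ketamine), calibrated by spiking.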

Mus musculus [5] = organism: Mus musculus; experiment: In vitro level of metabolite in mice liver microsomes at 3 hours; summary of the method: as §2
Mus musculus [6] = organism: Mus musculus; experiment: In vitro level of metabolite in mice liver microsomes at 0 hours; ND is […] (< 2 ug/vessel); summary of the method: as §1
Mus musculus [7] = organism: Mus musculus; experiment: In vitro level of metabolite in mice liver microsomes at 3 hours (heat inactivated control); ND is Not Detected (< 2 ug/vessel); summary of the method: as §3
Mus musculus [8] = organism: Mus musculus; experiment: In vitro level of metabolite in mice liver microsomes at 1 hour; ND is Not Detected (< 8 ug/vessel); summary of the method: as §2
Mus musculus [9] = organism: Mus musculus; experiment: In vitro level of metabolite in mice liver microsomes at 2 hours; ND is Not Detected (< 8 ug/vessel); summary of the method: as §2
Mus musculus [10] = organism: Mus musculus; experiment: In vitro level of metabolite in mice liver microsomes at 3 hours (heat inactivated control); ND is Not Detected (< 8 ug/vessel); summary of the method: as §3
Mus musculus [11] = organism: Mus musculus; experiment: In vitro level of metabolite in mice liver microsomes at 3 hours; ND is Not Detected (< 8 ug/vessel); summary of the method: as §2

Cl.O=C(O)CCCCNC1(c2ccccc2)CCCCC1
Metabolite levels (Mus musculus [1]): Not detected
Metabolite levels (Mus musculus [2]): 110 µg
Metabolite levels (Mus musculus [3]): 123 µg
Metabolite levels (Mus musculus [4]): Not detected
Metabolite levels (Mus musculus [5]): 135 µg

OCCCCCNC1(c2ccccc2)CCCCC1
Metabolite levels (Mus musculus [6]): Not detected
Metabolite levels (Mus musculus [2]): 2.8 µg
Metabolite levels (Mus musculus [3]): 2.4 µg
Metabolite levels (Mus musculus [7]): Not detected
Metabolite levels (Mus musculus [5]): 1.4 µg

O=C1CCCCN1C1(c2ccccc2)CCCCC1
Metabolite levels (Mus musculus [1]): Not detected
Metabolite levels (Mus musculus [8]): Not detected
Metabolite levels (Mus musculus [9]): Not detected
Metabolite levels (Mus musculus [10]): Not detected
Metabolite levels (Mus musculus [11]): Not detected

OC1CCN(C2(c3ccccc3)CCCCC2)CC1
Metabolite levels (Mus musculus [2]): 9.3 µg
Metabolite levels (Mus musculus [3]): 9.2 µg
Metabolite levels (Mus musculus [5]): 10.3 µg
